Experiment [1] concerns the target 5-hydroxytryptamine receptor 2B (Rattus norvegicus, UniProt P30994). Briefly: Antagonistic affinity measured as pA2 value on 5-hydroxytryptamine 2B receptor of the rat stomach fundus. The class given is functional, tissue-based. The following applies: read-out: pA2 (converted).
Experiment [2] has as its target T1, 5-hydroxytryptamine receptor 2C (Homo sapiens, UniProt P28335).
T1 sequence (P28335 whole entry): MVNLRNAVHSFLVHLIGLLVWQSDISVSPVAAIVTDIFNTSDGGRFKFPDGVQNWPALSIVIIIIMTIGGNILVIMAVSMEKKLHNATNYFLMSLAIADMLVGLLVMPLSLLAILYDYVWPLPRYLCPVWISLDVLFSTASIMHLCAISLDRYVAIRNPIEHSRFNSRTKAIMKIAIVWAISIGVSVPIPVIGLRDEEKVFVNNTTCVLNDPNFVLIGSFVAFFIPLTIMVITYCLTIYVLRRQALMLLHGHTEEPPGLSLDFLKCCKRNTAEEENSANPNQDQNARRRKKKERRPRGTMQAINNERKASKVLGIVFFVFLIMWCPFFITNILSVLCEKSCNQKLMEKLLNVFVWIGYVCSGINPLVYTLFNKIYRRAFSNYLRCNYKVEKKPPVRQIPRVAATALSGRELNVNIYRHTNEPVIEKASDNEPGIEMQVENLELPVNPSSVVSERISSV
Briefly: (§1) Selectivity as the ratio of Ki value towards 5-hydroxytryptamine 2C receptor to that of pA2 value towards 5-hydroxytryptamine 2B receptor. The class given is functional.

Experiment [3] deals with 5-HT2C receptor (Homo sapiens). Briefly: Antagonistic binding affinity measured against 5-hydroxytryptamine 2C receptor (human clone expressed in 293 cells) using [3H]mesulergine as radioligand.
The target of experiment [4] is 5-hydroxytryptamine receptor 1E (Homo sapiens, UniProt P28566). Briefly: The binding affinity (pKi) measured against 5-hydroxytryptamine 1E receptor (cloned human receptors in CHO cells) using […] as radioligand. The class given is cell-based. An outline of the steps:
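Radioligand binding at cloned human 5-HT1E receptors expressed in CHO cells, labelled with [3H]-5-HT.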

For experiment [5], the target named is T2, Adrenergic receptor alpha-1 (Rattus norvegicus, UniProt P15823+P23944+P43140).
T2 sequence (P15823 whole entry): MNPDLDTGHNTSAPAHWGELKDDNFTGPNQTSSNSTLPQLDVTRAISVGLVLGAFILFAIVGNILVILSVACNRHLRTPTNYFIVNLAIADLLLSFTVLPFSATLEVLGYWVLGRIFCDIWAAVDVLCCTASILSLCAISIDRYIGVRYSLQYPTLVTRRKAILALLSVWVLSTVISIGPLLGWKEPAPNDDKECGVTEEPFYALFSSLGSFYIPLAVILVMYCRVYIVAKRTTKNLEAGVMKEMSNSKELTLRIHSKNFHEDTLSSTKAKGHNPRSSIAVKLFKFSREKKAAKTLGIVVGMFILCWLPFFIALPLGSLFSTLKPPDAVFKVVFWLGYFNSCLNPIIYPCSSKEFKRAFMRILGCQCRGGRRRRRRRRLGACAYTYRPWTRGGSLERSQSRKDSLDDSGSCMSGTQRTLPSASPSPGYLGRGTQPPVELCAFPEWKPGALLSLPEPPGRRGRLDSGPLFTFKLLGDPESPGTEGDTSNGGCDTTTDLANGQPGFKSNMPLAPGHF
T2 sequence (P23944 whole entry): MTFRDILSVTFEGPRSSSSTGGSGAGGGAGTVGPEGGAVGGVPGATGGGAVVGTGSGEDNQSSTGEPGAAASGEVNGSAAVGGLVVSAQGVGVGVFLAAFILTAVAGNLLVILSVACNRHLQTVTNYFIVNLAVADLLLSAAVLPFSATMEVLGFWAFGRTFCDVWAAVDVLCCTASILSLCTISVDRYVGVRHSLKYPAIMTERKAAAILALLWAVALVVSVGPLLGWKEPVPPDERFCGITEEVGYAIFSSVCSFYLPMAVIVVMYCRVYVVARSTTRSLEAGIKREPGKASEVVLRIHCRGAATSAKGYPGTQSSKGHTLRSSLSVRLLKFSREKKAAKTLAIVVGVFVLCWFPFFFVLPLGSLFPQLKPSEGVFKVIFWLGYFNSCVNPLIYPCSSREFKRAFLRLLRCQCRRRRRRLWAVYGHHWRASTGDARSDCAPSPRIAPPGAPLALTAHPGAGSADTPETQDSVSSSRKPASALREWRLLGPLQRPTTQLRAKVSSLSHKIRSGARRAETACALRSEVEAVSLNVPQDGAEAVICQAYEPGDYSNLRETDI
T2 sequence (P43140 whole entry): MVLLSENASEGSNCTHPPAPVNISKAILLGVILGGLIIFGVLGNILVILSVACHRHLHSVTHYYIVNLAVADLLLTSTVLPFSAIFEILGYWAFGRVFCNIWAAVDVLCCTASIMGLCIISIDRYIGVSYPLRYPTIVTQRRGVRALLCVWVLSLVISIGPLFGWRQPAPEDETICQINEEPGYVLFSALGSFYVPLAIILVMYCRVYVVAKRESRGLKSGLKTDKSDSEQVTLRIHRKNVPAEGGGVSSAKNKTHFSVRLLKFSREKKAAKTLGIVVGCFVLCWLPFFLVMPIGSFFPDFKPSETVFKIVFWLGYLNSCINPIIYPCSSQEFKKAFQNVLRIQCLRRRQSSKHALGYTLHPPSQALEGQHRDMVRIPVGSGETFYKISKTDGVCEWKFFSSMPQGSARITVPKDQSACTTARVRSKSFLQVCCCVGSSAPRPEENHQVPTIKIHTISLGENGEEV
Briefly: The binding affinity (pKi) measured against Alpha-1 adrenergic receptor of rat cortex using [3H]prazosin as radioligand.

Another experiment has as its target D(1A) dopamine receptor (Homo sapiens, UniProt P21728). Briefly: The binding affinity (pKi) measured against Dopamine receptor D1 using [3H]-SCH- 23390 as radioligand. An outline of the steps: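 Binding at cloned human dopamine D1 receptors expressed in LTK cells.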
In a further experiment the target is D(2) dopamine receptor (Homo sapiens, UniProt P14416). Briefly: In vitro binding affinity was measured on Dopamine receptor D2.
Sequence of D(2) dopamine receptor (P14416 whole entry): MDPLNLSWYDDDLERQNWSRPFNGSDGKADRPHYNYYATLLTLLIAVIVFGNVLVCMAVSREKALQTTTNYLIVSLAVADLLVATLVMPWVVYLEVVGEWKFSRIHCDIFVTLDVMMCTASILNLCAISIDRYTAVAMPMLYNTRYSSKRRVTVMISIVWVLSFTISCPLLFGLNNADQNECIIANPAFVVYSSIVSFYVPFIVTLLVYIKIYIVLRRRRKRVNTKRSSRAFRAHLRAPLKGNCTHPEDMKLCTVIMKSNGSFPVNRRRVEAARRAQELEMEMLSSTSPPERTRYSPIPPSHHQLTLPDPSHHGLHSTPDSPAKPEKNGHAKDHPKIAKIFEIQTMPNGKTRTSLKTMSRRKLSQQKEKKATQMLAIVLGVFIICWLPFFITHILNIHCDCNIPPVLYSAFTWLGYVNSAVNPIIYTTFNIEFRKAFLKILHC
Experiment [6] has as its target GABA-A receptor; anion channel. Briefly: Inhibition of [3H]muscimol binding to Gamma-aminobutyric acid A (GABA-A) receptor of rat cortex.
The next experiment has as its target Histamine H1 receptor (Cavia porcellus, UniProt P31389). Briefly: The binding affinity (pKi) measured against histamine H1 receptor of guinea pig cerebellum using [3H]mepyramine as radioligand. The class given is tissue-based.
Experiment [7] deals with 5-hydroxytryptamine receptor 2A (Homo sapiens, UniProt P28223). Briefly: Antagonistic binding affinity measured against 5-hydroxytryptamine 2A receptor (human clone expressed in 293 cells) using [3H]ketanserin as radioligand. The class given is cell-based, HEK293.
Sequence of 5-hydroxytryptamine receptor 2A (P28223 whole entry): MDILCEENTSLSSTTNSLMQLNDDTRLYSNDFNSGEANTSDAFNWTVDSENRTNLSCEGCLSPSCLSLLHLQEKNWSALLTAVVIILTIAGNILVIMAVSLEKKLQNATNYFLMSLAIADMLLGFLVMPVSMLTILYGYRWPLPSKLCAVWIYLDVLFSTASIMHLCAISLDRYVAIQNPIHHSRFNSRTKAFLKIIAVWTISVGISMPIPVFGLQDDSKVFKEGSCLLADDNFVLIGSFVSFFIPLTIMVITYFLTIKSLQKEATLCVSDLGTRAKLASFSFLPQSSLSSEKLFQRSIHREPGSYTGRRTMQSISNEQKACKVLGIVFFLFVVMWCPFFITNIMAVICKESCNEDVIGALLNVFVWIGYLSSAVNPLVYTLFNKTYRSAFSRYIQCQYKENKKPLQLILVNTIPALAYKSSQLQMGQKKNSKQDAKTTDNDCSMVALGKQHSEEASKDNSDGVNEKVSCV
In experiment [8] the target is T1, 5-hydroxytryptamine receptor 2C. Briefly: Antagonistic binding affinity measured against 5-hydroxytryptamine 2C receptor (human clone expressed in 293 cells) using [3H]mesulergine as radioligand. The class given is cell-based, HEK293.
Experiment [9] can be described thus: as §1. The class given is functional.

Sequence of 5-hydroxytryptamine receptor 2B (P30994 whole entry): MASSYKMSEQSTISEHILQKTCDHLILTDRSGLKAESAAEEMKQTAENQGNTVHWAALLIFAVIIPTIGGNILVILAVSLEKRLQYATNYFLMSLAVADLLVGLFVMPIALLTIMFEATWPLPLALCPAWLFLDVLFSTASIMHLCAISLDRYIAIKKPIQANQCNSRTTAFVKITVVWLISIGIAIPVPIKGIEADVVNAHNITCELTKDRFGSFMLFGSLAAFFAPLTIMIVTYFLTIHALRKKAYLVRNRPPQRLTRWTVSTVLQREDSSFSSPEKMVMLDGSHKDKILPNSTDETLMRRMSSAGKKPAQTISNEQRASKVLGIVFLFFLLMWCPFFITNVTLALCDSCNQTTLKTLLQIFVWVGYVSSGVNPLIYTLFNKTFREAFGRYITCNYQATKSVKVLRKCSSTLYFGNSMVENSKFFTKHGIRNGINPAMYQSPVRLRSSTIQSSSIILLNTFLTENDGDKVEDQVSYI
Sequence of 5-hydroxytryptamine receptor 1E (P28566 whole entry): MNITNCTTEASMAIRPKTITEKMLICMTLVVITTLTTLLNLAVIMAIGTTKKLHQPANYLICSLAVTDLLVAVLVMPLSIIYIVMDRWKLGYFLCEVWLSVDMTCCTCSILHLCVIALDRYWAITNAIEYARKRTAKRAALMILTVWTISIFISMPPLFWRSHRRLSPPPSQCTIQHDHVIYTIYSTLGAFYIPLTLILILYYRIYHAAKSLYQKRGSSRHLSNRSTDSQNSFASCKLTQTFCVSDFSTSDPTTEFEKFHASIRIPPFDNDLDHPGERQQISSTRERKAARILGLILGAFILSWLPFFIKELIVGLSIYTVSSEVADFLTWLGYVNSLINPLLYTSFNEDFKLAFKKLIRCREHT
Sequence of D(1A) dopamine receptor (P21728 whole entry): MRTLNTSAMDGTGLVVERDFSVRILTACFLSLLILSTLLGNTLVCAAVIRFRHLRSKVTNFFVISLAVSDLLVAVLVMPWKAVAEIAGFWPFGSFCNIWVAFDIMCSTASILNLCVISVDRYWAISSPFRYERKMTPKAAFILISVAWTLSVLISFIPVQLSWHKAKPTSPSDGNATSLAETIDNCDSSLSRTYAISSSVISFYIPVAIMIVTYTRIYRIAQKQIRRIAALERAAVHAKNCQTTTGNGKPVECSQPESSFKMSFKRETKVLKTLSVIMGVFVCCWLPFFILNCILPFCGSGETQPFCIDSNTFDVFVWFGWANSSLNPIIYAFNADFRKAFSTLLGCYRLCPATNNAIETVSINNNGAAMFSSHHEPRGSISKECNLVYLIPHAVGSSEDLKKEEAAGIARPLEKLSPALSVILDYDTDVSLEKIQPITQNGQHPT
Sequence of Histamine H1 receptor (P31389 whole entry): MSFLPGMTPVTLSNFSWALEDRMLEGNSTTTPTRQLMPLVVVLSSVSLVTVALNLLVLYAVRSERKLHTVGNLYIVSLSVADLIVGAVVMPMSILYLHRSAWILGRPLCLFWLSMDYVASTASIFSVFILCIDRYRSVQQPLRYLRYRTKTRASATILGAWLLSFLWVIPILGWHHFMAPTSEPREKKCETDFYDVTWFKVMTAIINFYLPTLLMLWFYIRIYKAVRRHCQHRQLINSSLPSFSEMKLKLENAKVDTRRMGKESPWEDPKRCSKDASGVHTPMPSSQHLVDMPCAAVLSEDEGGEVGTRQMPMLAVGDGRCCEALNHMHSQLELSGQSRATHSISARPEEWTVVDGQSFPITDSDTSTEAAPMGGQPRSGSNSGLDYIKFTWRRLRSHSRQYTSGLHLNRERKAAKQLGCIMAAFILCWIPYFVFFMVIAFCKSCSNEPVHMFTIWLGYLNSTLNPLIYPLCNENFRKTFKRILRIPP

As for `Cc1cc(NC(=O)Nc2ccc3sccc3c2)on1`, in experiment [1], the Kb was 46.8 nM. Also, the inhibition constant (Ki) was 89.1 nM in [2] and greater than 6310 nM in [3].

Take `Cc1cc(NC(=O)Nc2ccc3c(ccn3C)c2)on1`: the Kb in experiment [1] is 69.2 nM. Besides, the inhibition constant Ki in experiment [2] is 347 nM; in experiment [3], greater than 6310 nM.

Take `Cn1ccc2cc(NC(=O)Nc3cccnc3)ccc21`: the Kb in [1] is 38.9 nM. Moreover, the inhibitory constant (Ki) in experiment [2] is 110 nM.

As for `Cc1cc(NC(=O)Nc2ccc3c(ccn3C)c2)sn1`, the inhibition constant Ki in experiment [4] was greater than 100000 nM; at D(1A) dopamine receptor it was greater than 10000 nM; at D(2) dopamine receptor, greater than 31600 nM; at Histamine H1 receptor, greater than 10000 nM. The Kb in [1] was 11.2 nM. The Log Ki in [5] was greater than -5.5; in experiment [6] it was greater than -5.

`Cc1cc(NC(=O)Nc2ccc3sccc3c2)sn1`: the inhibitory constant (Ki) was 6310 nM in experiment [7] and 417 nM in experiment [8]. Also, the Kb in experiment [1] was 15.1 nM. Besides, in experiment [9], the Selectivity turned out to be 27.

A word on the Ki: it is a dissociation constant, usually derived from enzyme kinetics or from competition with a known ligand.

The values above are taken from ChEMBL document CHEMBL1128263, “N-(1-methyl-5-indolyl)-N'-(3-methyl-5-isothiazolyl)urea: a novel, high-affinity 5-HT2B receptor antagonist” (J Med Chem, 1995).
